Compounds with a hit are over-represented: about 1% of the library has one in this group of screens.
thrombin 1536: human alpha-thrombin inhibitors, primary screen, counter-screen for coagulation protease inhibitor project, biochemical, 1536-well, fluorogenic AMC substrate; Prothrombin (Homo sapiens), P00734; Boc-VPR-AMC fluorogenic substrate cleavage; inhibition, % at 5 µM; 0.26% of 220,000 active; AID 1046, 2008;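 active means inhibition at or above 40%; inactive means inhibition below 40%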;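 further: 0% = enzyme with no compound and 100% = wells without enzyme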
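Material: Human alpha-thrombin protein | Buffer or medium: pH 7.5 Tris-saline with Tween 20 | Reagent: Boc-VPR-AMC substrate, 15 µM final | Schedule: Reaction at ambient temperature | Detection: AMC fluorescence at 355 nm excitation and 460 nm emission | Evaluation: Percent inhibition scaled between no-compound controls and no-enzyme blanks | Controls: no-compound enzyme wells and no-enzyme blanks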
KLK5 inh: human KLK5 protease inhibitors, primary screen, biochemical, 1536-well; Kallikrein-5 (Homo sapiens), Q9Y337; recombinant hK5, fluorogenic AMC substrate cleavage; inhibition, % at 5 µM; 0.59% of 210,000 active; AID 873, 2007;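 active means inhibition of 40% or more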;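 further: 0% = enzyme controls without compound and 100% = no-enzyme blanks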
FXIa inh: human FXIa protease inhibitors, primary screen, biochemical, 1536-well. 0.14% of 220,000 active. purified FXIa, Boc-Glu-Ala-Arg-AMC fluorogenic substrate. inhibition, % at 5 µM. AID 798, 2007;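 active means inhibition of at least 40%; inactive means inhibition below 40%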;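 further: fluorescence of freed AMC excited at 355 nm; 0% = enzyme without compound and 100% = no enzyme blank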
FXIIa inh 1536: human FXIIa protease inhibitors, primary screen, biochemical, 1536-well. Coagulation factor XII (Homo sapiens), P00748. purified FXIIa, Boc-QGR-AMC fluorogenic substrate, 2 h. inhibition, % at 5 µM. 0.3% of 220,000 active. AID 800, 2007; in the data active means inhibition above about 40%;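 further: 0% = enzyme with no compound and 100% = blank without enzyme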
Target sequence (P00748 20-372 limits assumed): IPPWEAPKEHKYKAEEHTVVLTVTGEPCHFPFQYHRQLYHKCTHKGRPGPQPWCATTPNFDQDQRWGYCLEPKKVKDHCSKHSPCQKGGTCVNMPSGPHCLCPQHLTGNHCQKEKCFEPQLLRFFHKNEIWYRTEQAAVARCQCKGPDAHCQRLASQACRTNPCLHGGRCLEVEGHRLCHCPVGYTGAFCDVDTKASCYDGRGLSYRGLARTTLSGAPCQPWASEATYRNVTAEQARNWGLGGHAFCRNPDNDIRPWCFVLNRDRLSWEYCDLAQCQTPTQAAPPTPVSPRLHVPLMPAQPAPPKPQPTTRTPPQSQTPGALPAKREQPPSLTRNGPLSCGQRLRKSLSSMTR
Target sequence (P00748 373-615 limits assumed): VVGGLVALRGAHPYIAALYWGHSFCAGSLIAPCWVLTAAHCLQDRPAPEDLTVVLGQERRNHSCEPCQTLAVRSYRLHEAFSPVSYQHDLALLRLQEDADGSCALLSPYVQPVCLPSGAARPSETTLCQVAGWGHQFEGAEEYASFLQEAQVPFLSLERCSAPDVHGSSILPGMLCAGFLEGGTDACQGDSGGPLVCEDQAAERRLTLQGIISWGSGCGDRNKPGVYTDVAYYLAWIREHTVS
Active calls of the source: *; / = no result shown.

SMILES | thrombin 1536 | KLK5 inh | FXIa inh | FXIIa inh 1536
Cc1nn(C)cc1NC(=O)CC12CC3CC(CC(C3)C1)C2 | 1 | 52* | 4 | 6
Cc1ccc(C(=O)C(=O)c2ccc(C)c(N)c2)cc1N | 14 | 26 | 53* | 40*
CC1CCc2c(sc(NC(=O)COC(=O)C3CCCO3)c2C#N)C1 (stereo not given) | 45* | 24 | 26 | 24
COc1ccccc1CN1CCNC(=O)C1CC(=O)N(C)Cc1ccon1 (stereo not given) | -8 | / | 7 | 8
C=C(C)Cn1c(=O)c(NC(=O)c2ccccc2)c2n(c1=S)CCC2 | 25 | 41* | 16 | 20
O=C(Cc1ccccc1)NCC(=O)N/N=C/c1ccc(Cl)cc1 | -21 | 0 | -6 | 9
CCOc1ccc(/C=C(\C#N)C(=O)c2c(C)[nH]c3ccccc23)cc1OC | -5 | -11 | 6 | 14
N/C(=N\OC(=O)c1ccc(Cl)c([N+](=O)[O-])c1)c1ccccn1 | 0 | 0 | 3 | 98*
O=C(c1cccc(S(=O)(=O)Nc2cccc(C(F)(F)F)c2)c1)N1CCCCC1 | -6 | -8 | 5 | 13
COc1ccc(S(=O)(=O)NC(C)C(=O)Nc2cccc(C(C)=O)c2)cc1 (stereo not given) | 47* | -10 | -14 | 4
Clc1ccccc1CN1CCN(CCCc2ccccc2)CC1 | -7 | -2 | 3 | 98*
Cn1c(SCC(=O)N/N=C/c2ccc([N+](=O)[O-])s2)nnc1-c1ccc(Cl)cc1 | 1 | -20 | 12 | 14
CC(C)CC[n+]1ccn(-c2nc3ccccc3nc2[N-]S(=O)(=O)c2ccccc2)c1 | 1 | -17 | 2 | 15
CSc1nc(-c2ccccc2)nc(N2CCOCC2)c1C(C)=O | 50* | 19 | 29 | 35
C/C(=N\NC(=O)CN1CCN(S(=O)(=O)c2ccc(C)cc2)CC1)c1ccc(O)cc1 | -12 | 3 | 1 | 5
O=C(C1CCN(c2ccc(N3CCOCC3)nn2)CC1)N1CCN(c2ccc(F)cc2)CC1 | 0 | 106* | -6 | -10
Cc1cc(NC(=O)CSc2nc3c(c(=O)n2-c2ccc(Br)cc2)SCC3)no1 | -1 | -4 | 7 | 16
CC(=O)c1ccc2c(c1)N(C)c1ccccc1S2 | 17 | 41* | 16 | 21
Cc1ccccc1NC(=O)c1c(C)nn(-c2ccccc2)c1Cl | -5 | -15 | 4 | 8
Clc1ccc(Cn2ncc3c(N4CCCC4)ncnc32)cc1 | 9 | 44* | 1 | 8
Cc1c[n+](C)ccc1CC1C([N+](=O)[O-])=C[N-]c2ncnn21 (stereo not given) | 0 | / | -1 | 6
O=C(COC(=O)CCN1C(=O)c2cccc([N+](=O)[O-])c2C1=O)NCc1ccccc1 | -8 | 42* | 38 | 26
CCN(CC)C(=O)CSc1nnc(-c2ccccc2)c(-c2ccccc2)n1 | -5 | -6 | -2 | 8
CCCNC(=O)c1cccc(Cn2cc(Br)c([N+](=O)[O-])n2)c1 | 11 | 41* | 9 | 39
OCC[C@H]1C[C@@H](O)[C@H](O)[C@]2(CCCCO2)O1 | 1 | 3 | 2 | 6
SMILES | thrombin 1536 | KLK5 inh | FXIa inh | FXIIa inh 1536
Cc1ccc(C(=O)CSc2nc(C)cc(C)c2C(N)=O)cc1 | 104* | 49* | 14 | 22
Cc1ccc(Oc2cnc3ccccc3n2)cc1 | 2 | -11 | 3 | 11
CCN(CC)c1ccc(NC(=O)c2nc3nc(C)cc(C(F)F)n3n2)cc1 | 22 | 48* | 9 | 11
Nc1nc(CN2CCCCC2)cs1 | 104* | 62* | -1 | -3
Cc1nc(Cl)c(C#N)cc1-c1ccccc1 | 28 | 57* | 12 | 18
CN(C)C(CNC(=O)CSc1nnc(-c2ccco2)o1)c1ccccc1 (stereo not given) | 26 | 74* | 7 | 33
CCOc1ccc(NC(=S)NCC(c2cccnc2)N2CCOCC2)cc1 (stereo not given) | -8 | 3 | -3 | 7
COc1cc2c(cc1OC)C(Nn1cnnc1)=NC1(CCCC1)C2 | -13 | -1 | -3 | 2
COc1ccc(-c2[nH]ncc2-c2ccc3c(c2)OCCO3)c(O)c1 | 101* | 49* | 9 | 8
COc1ccc(CNc2nc(NCc3ccc(OC)cc3)n(C(C)=O)n2)cc1 | -1 | -3 | -5 | 6
O=C(/C=C/c1cccc(Br)c1)Nc1nn[nH]n1 | 5 | 5 | 13 | 13
COc1ccc(C(=O)Nc2cccc(S(C)(=O)=O)c2)cc1OC | 11 | 43* | 28 | 22
CCOC(=O)c1cc(-c2csc(N/N=C/c3ccccc3Cl)n2)on1 | 3 | 1 | 13 | 10
CCCCCOc1ccc(C(=O)NC(C(=O)O)C(C)C)cc1 (stereo not given) | 9 | 41* | 11 | -1
O=C(CNCC1CCCO1)N1CCCc2ccccc21 (stereo not given) | 15 | 52* | 6 | 9
O=c1ccc(Cl)n[nH]1 | -4 | -2 | -2 | 5
CC1=CC(c2ccc(Cl)cc2)n2nc(N3C(=O)CCC3=O)nc2N1 (stereo not given) | 6 | -15 | -5 | 3
Nc1nc(COc2ccccc2C=O)nc(Nc2ccccc2)n1 | -5 | -4 | -4 | 7
Cc1c(Cl)cnc(NC(=O)COC(=O)c2ccc3c(c2)OCO3)c1Cl | 27 | 41* | 10 | 13
O=S(=O)([N-]c1nc2ccccc2nc1-n1cc[n+](Cc2ccccc2)c1)c1ccc(Cl)cc1 | 16 | 28 | 60* | 58*
COc1ccccc1CN(CC(=O)NCc1ccco1)C(=O)CNS(=O)(=O)c1ccccc1 | 4 | 0 | -3 | 0
CC(=O)N1CCc2ccc(NC(=O)c3c(-c4c(Cl)cccc4Cl)noc3C)cc21 | -2 | 0 | 6 | 9
CC1(C)NC(=O)N(CC(O)COc2ccccc2-c2ccccc2)C1=O (stereo not given) | 5 | -6 | 1 | 13
CC1(C)CC(=O)C=C(NNC(=O)c2cccnc2)C1 | 21 | 65* | 20 | 29
Cc1ccc(SC(=O)c2c([N+](=O)[O-])c(C)nn2C)cc1 | -1 | 3 | 4 | 0
C/C=C(\C)C(=O)OC1c2c(ccc3ccc(=O)oc23)OC(C)(C)C1OC(C)=O (stereo not given) | -5 | -3 | 45* | 39
COc1ccc2cc(C3C(C#N)=C(N)OC(C)=C3C(C)=O)c(Cl)nc2c1 (stereo not given) | 27 | 42* | 21 | 33
CC1=C(C#N)C(NC(=O)c2ccc(Cl)cc2)(C(F)(F)F)C(=O)N1 (stereo not given) | -4 | -19 | 10 | 8
CCc1ccc(N(C(C)=O)c2nc(CCl)cs2)cc1 | 12 | 88* | 30 | 24
